According to ChEMBL document CHEMBL1155020, “Trithiocarbonates as a novel class of HDAC inhibitors: SAR studies, isoenzyme selectivity, and pharmacological profiles” (J Med Chem, 2008):

What was measured:
Histone deacetylase 1 = Histone deacetylase 1 (Homo sapiens, UniProt Q13547); test: Inhibition of recombinant HDAC1 expressed in HEK293 cells; type: cell-based
[1] = target: T1, Protein deacetylase HDAC6 (Homo sapiens, UniProt Q9UBN7); test: Inhibition of recombinant HDAC6 expressed in HEK293 cells; type: cell-based
T1 sequence (Q9UBN7 whole entry): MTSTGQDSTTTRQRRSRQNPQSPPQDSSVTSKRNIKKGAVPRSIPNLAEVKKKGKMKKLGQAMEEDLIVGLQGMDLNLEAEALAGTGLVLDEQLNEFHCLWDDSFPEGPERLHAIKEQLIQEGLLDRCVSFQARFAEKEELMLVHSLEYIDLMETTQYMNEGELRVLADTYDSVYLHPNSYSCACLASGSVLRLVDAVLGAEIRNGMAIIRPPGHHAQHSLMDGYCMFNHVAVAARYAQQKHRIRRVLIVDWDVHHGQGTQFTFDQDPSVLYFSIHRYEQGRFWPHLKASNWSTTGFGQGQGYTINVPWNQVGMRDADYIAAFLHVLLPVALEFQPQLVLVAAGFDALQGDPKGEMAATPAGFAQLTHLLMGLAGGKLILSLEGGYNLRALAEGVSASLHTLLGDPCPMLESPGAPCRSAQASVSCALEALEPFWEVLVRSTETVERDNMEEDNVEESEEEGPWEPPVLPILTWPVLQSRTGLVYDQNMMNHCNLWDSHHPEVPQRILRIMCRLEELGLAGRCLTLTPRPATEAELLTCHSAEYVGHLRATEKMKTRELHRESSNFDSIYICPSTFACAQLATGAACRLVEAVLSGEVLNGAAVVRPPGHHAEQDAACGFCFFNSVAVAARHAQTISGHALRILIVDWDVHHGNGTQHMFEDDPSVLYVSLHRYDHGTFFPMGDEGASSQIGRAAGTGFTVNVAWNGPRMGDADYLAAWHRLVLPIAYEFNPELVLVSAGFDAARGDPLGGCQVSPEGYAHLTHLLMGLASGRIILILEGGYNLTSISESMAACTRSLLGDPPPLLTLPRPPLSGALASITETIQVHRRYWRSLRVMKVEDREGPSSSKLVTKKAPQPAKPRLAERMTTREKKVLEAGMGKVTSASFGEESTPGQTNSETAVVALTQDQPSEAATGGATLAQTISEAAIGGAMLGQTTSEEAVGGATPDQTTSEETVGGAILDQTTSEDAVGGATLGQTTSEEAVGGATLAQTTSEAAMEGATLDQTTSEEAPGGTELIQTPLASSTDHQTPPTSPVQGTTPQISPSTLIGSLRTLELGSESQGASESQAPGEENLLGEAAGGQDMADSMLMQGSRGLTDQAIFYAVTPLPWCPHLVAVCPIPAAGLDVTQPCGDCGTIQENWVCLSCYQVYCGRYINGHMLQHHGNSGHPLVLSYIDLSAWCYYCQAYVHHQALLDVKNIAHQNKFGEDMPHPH

Histone deacetylase [2] = test: Inhibition of nuclear HDAC isolated from human HeLa cells; type: cell-based
Histone deacetylase [3] = test: Inhibition of HDAC in human HeLa cells; type: cell-based
HeLa = test: Cytotoxicity against human HeLa cells after 72 hrs by alamar blue assay; type: functional, cell-based
Method in brief: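 HeLa cells were seeded at densities allowing growth through 72 h of compound exposure at 37 °C, 5% CO2. Viability was read by Alamar Blue (resazurin) reduction. Replicate assays were averaged, and IC50 was taken from concentration-effect curves.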

Sequence of Histone deacetylase 1 (Q13547 whole entry): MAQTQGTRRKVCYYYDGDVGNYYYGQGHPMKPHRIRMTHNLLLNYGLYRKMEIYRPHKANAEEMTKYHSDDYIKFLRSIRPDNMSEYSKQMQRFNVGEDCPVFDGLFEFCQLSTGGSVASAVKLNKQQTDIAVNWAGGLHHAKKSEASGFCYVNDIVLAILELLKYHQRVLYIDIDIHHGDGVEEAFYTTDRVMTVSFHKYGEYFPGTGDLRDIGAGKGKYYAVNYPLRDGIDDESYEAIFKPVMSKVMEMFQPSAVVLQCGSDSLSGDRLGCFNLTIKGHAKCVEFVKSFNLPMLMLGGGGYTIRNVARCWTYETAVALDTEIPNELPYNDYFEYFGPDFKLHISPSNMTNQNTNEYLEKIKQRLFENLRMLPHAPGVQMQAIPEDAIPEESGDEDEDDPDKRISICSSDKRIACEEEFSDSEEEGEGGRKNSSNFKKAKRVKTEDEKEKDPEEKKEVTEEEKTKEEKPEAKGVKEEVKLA

| Compound | IC50 (Histone deacetylase 1) | IC50 [1] | IC50 (Histone deacetylase [2]) | IC50 (Histone deacetylase [3]) | IC50 (HeLa) |
| --- | --- | --- | --- | --- | --- |
| CCOC(=S)SCC(=O)c1ccc(OC)cc1 | 1380 nM | 448 nM | 0.811 µM | 4.72 µM | 4.64 µM |
| CCSC(=S)SCC(=O)c1ccc(Nc2ncnc3ccccc23)cc1 | 25800 nM | 390 nM | 0.379 µM | 2.99 µM | 2.65 µM |
| COc1ccc(C(=O)CSC(=S)SCCNC(C)=O)cc1 | 7510 nM | 1640 nM | 0.467 µM | 3.47 µM | 11.1 µM |
| CCSC(=S)SCC(=O)c1cccc(C(=O)NCCOc2ccccc2)c1 | 328 nM | 198 nM | 0.027 µM | 0.5 µM | 10.2 µM |
| COc1ccc(C(=O)CSC(=S)SCCOc2ccccc2)cc1 | 9720 nM | 4570 nM | 0.128 µM | 11.6 µM | 5.46 µM |
| CCSC(=S)SCC(=O)c1ccc(-c2ccc(N)cn2)s1 | 831 nM | 43 nM | 0.083 µM | 1.18 µM | 0.452 µM |
| CCSC(=S)SCC(=O)c1cccc(NC(=O)c2cnc3ccccc3c2)c1 | 592 nM | 89 nM | 0.036 µM | 0.483 µM | 9.61 µM |
| CCSC(=S)SCC(=O)c1cccc(C(=O)Nc2ccccc2)c1 | 1670 nM | 517 nM | 0.124 µM | 1.23 µM | 2.4 µM |
| CCSC(=S)SCC(=O)c1cccc(NC(=O)c2cccnc2)c1 | 388 nM | 38 nM | 0.184 µM | 0.646 µM | 7.02 µM |
| CCOC(=O)SCC(=O)c1ccc(OC)cc1 | 21200 nM | 5360 nM | 2.81 µM | 9.79 µM | 18.5 µM |
| CCCC(=S)SCC(=O)c1ccc(NC(C)=O)cc1 | 164 nM | 23 nM | 0.087 µM | 1.37 µM | 6.41 µM |
| CCNC(=O)SCC(=O)c1ccc(OC)cc1 | 368 nM | 132 nM | 0.115 µM | 3.18 µM | 13.3 µM |
| CCSC(=S)SCC(=O)c1ccc(NC(=O)c2ccccc2)cc1 | 10400 nM | 175 nM | 0.074 µM | 7.46 µM | 15.8 µM |
| CCSC(=S)SCC(=O)c1ccc(S(=O)(=O)Nc2ccc(Cl)cc2)cc1 | 589 nM | 340 nM | 0.008 µM | 0.299 µM | 6.08 µM |
| CCSC(=S)SCC(=O)c1ccc(C(=O)Nc2ccccc2)s1 | 31600 nM | 245 nM | 0.063 µM | 0.423 µM | 50 µM |
| CCSC(=S)SCC(=O)c1ccc(NC(C)=O)cc1 | 1680 nM | 180 nM | 0.318 µM | 0.857 µM | 1.46 µM |
| CCSC(=S)SCC(=O)c1ccc(NS(=O)(=O)c2ccc(Cl)cc2)cc1 | 2490 nM | 979 nM | 0.025 µM | 1.74 µM | 10.4 µM |
| CCSC(=S)SCC(=O)c1ccc(C(=O)Nc2ccccc2)cc1 | 27900 nM | 521 nM | 0.074 µM | 1.11 µM | 25.8 µM |
| CCSC(=S)SCC(=O)c1cccc(NS(=O)(=O)c2ccccc2)c1 | 1550 nM | 104 nM | 0.127 µM | 2.78 µM | 11.9 µM |

| Compound | IC50 (Histone deacetylase 1) | IC50 [1] | IC50 (Histone deacetylase [2]) | IC50 (Histone deacetylase [3]) | IC50 (HeLa) |
| --- | --- | --- | --- | --- | --- |
| CCNC(=S)SCC(=O)c1ccc(NC(C)=O)cc1 | 141 nM | 18 nM | 0.094 µM | 1.12 µM | 11 µM |
| CCSC(=S)SCC(=O)c1cccc(NC(C)=O)c1 | 2930 nM | 329 nM | 0.506 µM | 3.28 µM | 9.38 µM |
| CCSC(=S)SCC(=O)c1ccc(OC)cc1 | 4560 nM | 1220 nM | 0.375 µM | 4.67 µM | 1.96 µM |
| CCSC(=S)SCC(=O)c1ccc(C(=O)NCc2ccccc2)cc1 | 5780 nM | 830 nM | 0.09 µM | 1.5 µM | 23.9 µM |
| CCSC(=S)SCC(=O)c1cccc(CNC(C)=O)c1 | 38200 nM | 816 nM | 6.59 µM | 6.82 µM | 11.3 µM |
| COCCSC(=S)SCC(=O)c1ccc(OC)cc1 | 8940 nM | 2130 nM | 0.293 µM | 5.53 µM | 7.88 µM |
| CCSC(=S)SCC(=O)c1cccc(NS(=O)(=O)c2ccc(Cl)cc2)c1 | 3460 nM | 1250 nM | 0.048 µM | 9.08 µM | 46.6 µM |
| CCSC(=S)SCC(=O)c1ccc(S(=O)(=O)Nc2ccc(OC)cc2)cc1 | 227 nM | 245 nM | 0.016 µM | 0.377 µM | 4.32 µM |
| CCSC(=S)SCC(=O)c1ccc(NS(=O)(=O)c2ccccc2)cc1 | 1870 nM | 382 nM | 0.042 µM | 0.8 µM | 9.04 µM |
| CCSC(=S)SCC(=O)c1ccc(C(=O)NCc2cc(C)cc(C)c2)s1 | 587 nM | 396 nM | 0.015 µM | 0.836 µM | 31.3 µM |
| CCSC(=S)SCC(=O)c1ccc(CN(C)C(C)=O)cc1 | 946 nM | 256 nM | 0.384 µM | 6.33 µM | 21.5 µM |
| CCSC(=S)SCC(=O)c1cccc(C(=O)NCc2ccccc2)c1 | 672 nM | 195 nM | 0.049 µM | 0.533 µM | 13.1 µM |
| CCSC(=S)SCC(=O)c1cccc(S(=O)(=O)Nc2ccc(OC)cc2)c1 | 530 nM | 519 nM | 0.015 µM | 2.77 µM | 5.17 µM |
| CCSC(=S)SCC(=O)c1ccc(NS(C)(=O)=O)cc1 | 6110 nM | 1090 nM | 1.26 µM | 8.95 µM | 45.8 µM |
| CCSC(=S)SCC(=O)c1ccc(NC(=O)Nc2ccccc2)cc1 | 18800 nM | 606 nM | 0.04 µM | 1.19 µM | 20.2 µM |
| CCSC(=S)SCC(=O)c1ccc(C(=O)NCc2ccccc2)s1 | 340 nM | 44 nM | 0.019 µM | 0.411 µM | 13 µM |
| CCSC(=S)SCC(=O)c1ccc(C(=O)NCCOc2ccccc2)cc1 | 712 nM | 483 nM | 0.032 µM | 0.964 µM | 18.2 µM |
| CCSC(=S)SCC(=O)c1ccc(NC(=O)c2cccnc2)cc1 | 1160 nM | 421 nM | 0.174 µM | 0.865 µM | 5.16 µM |
| CCNC(=S)SCC(=O)c1ccc(OC)cc1 | 215 nM | 94 nM | 0.195 µM |  | 7.8 µM |
